The values below come from ChEMBL document CHEMBL1629442, “Structure based optimization of chromen-based TNF-α converting enzyme (TACE) inhibitors on S1' pocket and their quantitative structure-activity relationship (QSAR) study” (Bioorg Med Chem, 2010).

As a reminder, the IC50 is the midpoint of a concentration-inhibition curve. The term MRT inf denotes a mean duration of stay, worked out from the concentration-time curve. The term half-life denotes the time needed for the level to fall by half in the phase considered. A word on the AUC(0-inf): it is the area under the concentration-time curve extrapolated to infinity. As a reminder, the clearance is the rate of elimination divided by the concentration. What is called bioavailability is dose-corrected exposure relative to a reference, in per cent. A word on the inhibition in vivo: it is the drop in the measured response relative to a control, in per cent. As usually defined, the Cmax is the peak of the concentration-time curve. Broadly, the Tmax is the time at which the peak concentration occurs. By microsomal CLint is commonly meant the rate of metabolic loss divided by the concentration.

The target of data set [1] is Matrix metalloproteinase-9 (Homo sapiens, UniProt P14780). Description: Inhibition of human MMP9 in cell-free system by fluorescent spectroscopy. The method, boiled down:
(§1)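 Recombinant human MMP-3 or MMP-9 catalytic domain with fluorogenic quenched peptide Mca-Pro-Leu-Gly-Leu-Dpa-Ala-Arg-NH2. Cleavage followed as fluorescence increase (excitation 324, emission 420). Rate of emission change taken as enzyme activity; IC50 values are means of three experiments.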

A short description of data set [2]: Mean residence time (infinity) in Sprague-Dawley rat at 5 mg/kg, iv. The following applies: in vivo. The class given is ADME, organism-based. Details: dose 5 mg/kg, route intravenous. In outline:
(§2)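 Male SD rats (10 weeks old, 285–305 g), cannulated in the right jugular vein, dosed iv or po with compound in saline, N = 3 per route. Blood drawn through the cannula at set times over 24 h and spun for plasma. Acetonitrile protein precipitation with carbamazepine internal standard, LC/MS/MS in positive MRM mode, non-compartmental analysis.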

Data set [3] can be described thus: Half life in Sprague-Dawley rat at 5 mg/kg, iv. The class given is ADME, organism-based. The arrangement: dose 5 mg/kg, route intravenous. The following applies: in vivo. In outline:
as §2

A short description of data set [4]: AUC (0 to infinity) in Sprague-Dawley rat at 30 mg/kg, po. It is filed as ADME, organism-based. The arrangement: time infinity, dose 30 mg/kg, route oral. The following applies: plasma. The method, boiled down:
as §2

In data set [5] the test system is Rattus norvegicus. Description: Antiinflammatory activity in Sprague-Dawley rat assessed as inhibition of carrageenan-induced paw edema at 30 mg/kg, ip administered 30 mins before carrageenan challenge measured at 6 hrs. The class given is functional. The following applies: route intraperitoneal. Details: scale not given: the % may be the effect or the level left. In outline: (§3)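 SD rats (150 g, 5 weeks, SPF), five per group: vehicle, indomethacin 10 mg/kg (DMSO/Tween 80/H2O 1:4:95) as positive control, or compound at 30 or 100 mg/kg (ethanol/PEG 400-based vehicle), given ip. Ankle thickness measured by caliper; swelling expressed as % increase over pre-treatment thickness. Inhibition taken relative to vehicle at 6 h and later time point.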
For orientation: In the carrageenan paw model, swelling and tenderness develop within hours.

Data set [6] is described as follows: Clearance in Sprague-Dawley rat at 5 mg/kg, iv. The class given is ADME, organism-based. The arrangement: dose 5 mg/kg, route intravenous. The following applies: in vivo. In outline:
as §2

The nature of data set [7]: AUC (0 to infinity) in Sprague-Dawley rat at 5 mg/kg, iv. It is filed as ADME, organism-based. The arrangement: time infinity, dose 5 mg/kg, route intravenous. The following applies: plasma. In outline:
as §2

Data set [8] can be described thus: Mean residence time (infinity) in Sprague-Dawley rat at 30 mg/kg, po. It is filed as ADME, organism-based. The arrangement: dose 30 mg/kg, route oral. The following applies: in vivo. In outline: as §2
The nature of data set [9]: Oral bioavailability in Sprague-Dawley rat at 30 mg/kg, po. It is filed as ADME, organism-based. The following applies: in vivo. The method, boiled down:
as §2

Data set [10] relates to Mus musculus. Description: Inhibition of LPS-alpha induced TNF-alpha production in BALB/c mouse assessed as decreased plasma TNF level at 30 mg/kg, po administered post LPS challenge measured after 60 mins by ELISA. The following applies: 1 h. The class given is functional. In outline:
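BALB/c mice (7–9 weeks), four per group, fasted 24 h. LPS given ip; compound given orally at 30 mg/kg ([…]). Serum collected from the heart and TNF-α measured by ELISA; percent inhibition reported.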
(In general: An ELISA detects its analyte on a solid surface through an enzyme-linked reagent.)

Data set [11] concerns Rattus norvegicus. Description: Antiinflammatory activity in Sprague-Dawley rat assessed as inhibition of carrageenan-induced paw edema at 100 mg/kg, ip administered 30 mins before carrageenan challenge measured at 12 hrs. It is filed as functional. The arrangement: scale not given: the % may be the effect or the level left. The following applies: route intraperitoneal. The method, boiled down:
as §3

For data set [12], the species on record is Mus musculus. Description: Inhibition of NO production in mouse Raw 264.7 cells assessed as No2- accumulation in the medium after 24 hrs. The class given is functional, cell-based. The method, boiled down: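 RAW264.7 cells cultured with inhibitors for 24 h. Supernatant mixed 1:1 with Griess reagent (1% sulfanilamide, 0.1% naphthylethylenediamine dihydrochloride, 2% phosphoric acid), 10 min at room temperature. Absorbance read at 540 nm against a NaNO2 standard curve.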

A further data set concerns the target T1, Interstitial collagenase (Homo sapiens, UniProt P03956).
T1 sequence (P03956 whole entry): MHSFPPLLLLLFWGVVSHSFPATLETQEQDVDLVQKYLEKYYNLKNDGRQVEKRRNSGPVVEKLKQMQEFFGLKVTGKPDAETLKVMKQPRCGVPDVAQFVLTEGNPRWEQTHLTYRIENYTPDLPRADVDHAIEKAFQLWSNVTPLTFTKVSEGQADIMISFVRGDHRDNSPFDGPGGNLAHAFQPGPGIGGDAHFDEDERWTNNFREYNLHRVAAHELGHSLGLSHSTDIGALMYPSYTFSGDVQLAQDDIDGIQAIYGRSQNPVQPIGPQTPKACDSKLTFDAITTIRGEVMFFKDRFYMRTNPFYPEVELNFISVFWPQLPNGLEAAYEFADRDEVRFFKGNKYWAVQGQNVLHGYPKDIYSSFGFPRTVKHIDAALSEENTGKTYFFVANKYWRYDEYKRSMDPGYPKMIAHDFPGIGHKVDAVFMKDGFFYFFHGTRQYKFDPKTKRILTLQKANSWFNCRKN
Description: Inhibition of human MMP1 in cell-free system by fluorescent spectroscopy.

Data set [13] is described as follows: Cmax in Sprague-Dawley rat at 30 mg/kg, po. The following applies: in vivo. Details: dose 30 mg/kg, route oral. It is filed as ADME, organism-based. The method, boiled down: as §2
Data set [14] is described as follows: Half life in human liver microsomes at 40 uM by LC/MS/MS. It is filed as ADME, Microsome. In outline:
(§4)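 Compound at 40 µM with human liver microsomes (1 mg/mL), preincubated 5 min at 37 °C, then started with NADPH (1 mM final). Aliquots taken at 0, 15, 45 and 80 min and quenched with ice-cold acetonitrile containing carbamazepine internal standard. Centrifuged, then LC/MS/MS for parent; half-life and microsomal clearance derived.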
For orientation: Liver microsomes are a subcellular fraction often used to study metabolism.

Data set [15] can be described thus: Half life in Sprague-Dawley rat at 30 mg/kg, po. It is filed as ADME, organism-based. Details: dose 30 mg/kg, route oral. The following applies: in vivo. The method, boiled down:
as §2

The target of data set [16] is T2, Disintegrin and metalloproteinase domain-containing protein 17 (Homo sapiens, UniProt P78536). Description: Inhibition of human TNF-alpha by fluorescent spectroscopy. It is filed as functional.
T2 sequence (P78536 whole entry, the tested form may be a part): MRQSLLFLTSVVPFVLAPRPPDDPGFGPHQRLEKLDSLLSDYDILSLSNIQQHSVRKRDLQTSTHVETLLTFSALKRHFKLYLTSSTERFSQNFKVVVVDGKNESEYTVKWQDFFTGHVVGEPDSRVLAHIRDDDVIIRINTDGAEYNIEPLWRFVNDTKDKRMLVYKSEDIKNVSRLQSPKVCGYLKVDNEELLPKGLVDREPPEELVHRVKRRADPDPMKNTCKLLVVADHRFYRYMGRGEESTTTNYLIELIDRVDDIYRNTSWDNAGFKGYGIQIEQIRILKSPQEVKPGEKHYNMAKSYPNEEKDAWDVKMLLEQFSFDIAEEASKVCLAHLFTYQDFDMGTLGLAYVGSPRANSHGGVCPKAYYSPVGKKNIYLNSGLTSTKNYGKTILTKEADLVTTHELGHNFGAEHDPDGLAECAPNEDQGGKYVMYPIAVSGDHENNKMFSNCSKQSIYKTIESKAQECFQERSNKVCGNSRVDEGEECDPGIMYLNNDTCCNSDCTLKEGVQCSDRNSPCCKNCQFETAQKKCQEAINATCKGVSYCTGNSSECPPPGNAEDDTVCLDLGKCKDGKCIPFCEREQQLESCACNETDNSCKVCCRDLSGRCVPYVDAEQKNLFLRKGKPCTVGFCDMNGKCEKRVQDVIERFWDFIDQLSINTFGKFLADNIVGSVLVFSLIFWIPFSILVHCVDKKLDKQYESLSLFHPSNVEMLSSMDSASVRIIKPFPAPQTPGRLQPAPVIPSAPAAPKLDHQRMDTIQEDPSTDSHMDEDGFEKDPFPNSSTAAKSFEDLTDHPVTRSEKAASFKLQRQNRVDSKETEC
A short description of data set [17]: Volume of distribution at steady state in Sprague-Dawley rat at 5 mg/kg, iv. The class given is ADME, organism-based. Details: dose 5 mg/kg, route intravenous. The following applies: in vivo, read-out: Vdss. The method, boiled down:
as §2

The nature of data set [18]: Tmax in Sprague-Dawley rat at 30 mg/kg, po. The class given is ADME, organism-based. The arrangement: dose 30 mg/kg, route oral. The following applies: in vivo. In outline:
as §2

In data set [19] the test system is Rattus norvegicus. Description: Antiinflammatory activity in Sprague-Dawley rat assessed as inhibition of carrageenan-induced paw edema at 30 mg/kg, ip administered 30 mins before carrageenan challenge measured at 12 hrs. The class given is functional. Details: scale not given: the % may be the effect or the level left. The following applies: route intraperitoneal. In outline: as §3

Data set [20] in a line: Metabolic stability in human liver microsomes at 40 uM by LC/MS/MS. It is filed as ADME, Microsome. In outline: as §4
A further data set has as its target Stromelysin-1 (Homo sapiens, UniProt P08254). Description: Inhibition of human MMP3 in cell-free system by fluorescent spectroscopy. In outline:
as §1

The subject of data set [21] is Rattus norvegicus. Description: Antiinflammatory activity in Sprague-Dawley rat assessed as inhibition of carrageenan-induced paw edema at 100 mg/kg, ip administered 30 mins before carrageenan challenge measured at 6 hrs. The following applies: route intraperitoneal. It is filed as functional. Details: scale not given: the % may be the effect or the level left. The method, boiled down:
as §3

The target in data set [22] is T2, Disintegrin and metalloproteinase domain-containing protein 17. Description: Inhibition of human TACE by fluorescent spectroscopy.

Bounds are passed on as bounds.

Sequence of Stromelysin-1 (P08254 whole entry): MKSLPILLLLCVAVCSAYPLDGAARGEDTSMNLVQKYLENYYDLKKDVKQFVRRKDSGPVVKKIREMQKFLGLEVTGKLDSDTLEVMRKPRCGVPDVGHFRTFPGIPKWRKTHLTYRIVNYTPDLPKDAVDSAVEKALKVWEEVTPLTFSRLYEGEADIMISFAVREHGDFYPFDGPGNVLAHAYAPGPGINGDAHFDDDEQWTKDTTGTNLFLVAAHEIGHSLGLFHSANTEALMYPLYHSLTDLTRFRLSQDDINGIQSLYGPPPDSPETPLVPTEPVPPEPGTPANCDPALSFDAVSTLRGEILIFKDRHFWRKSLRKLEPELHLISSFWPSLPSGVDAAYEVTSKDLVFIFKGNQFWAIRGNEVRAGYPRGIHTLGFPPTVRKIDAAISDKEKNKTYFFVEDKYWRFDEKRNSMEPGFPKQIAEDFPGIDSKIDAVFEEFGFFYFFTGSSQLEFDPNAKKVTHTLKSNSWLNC
Sequence of Matrix metalloproteinase-9 (P14780 whole entry, the tested form may be a part): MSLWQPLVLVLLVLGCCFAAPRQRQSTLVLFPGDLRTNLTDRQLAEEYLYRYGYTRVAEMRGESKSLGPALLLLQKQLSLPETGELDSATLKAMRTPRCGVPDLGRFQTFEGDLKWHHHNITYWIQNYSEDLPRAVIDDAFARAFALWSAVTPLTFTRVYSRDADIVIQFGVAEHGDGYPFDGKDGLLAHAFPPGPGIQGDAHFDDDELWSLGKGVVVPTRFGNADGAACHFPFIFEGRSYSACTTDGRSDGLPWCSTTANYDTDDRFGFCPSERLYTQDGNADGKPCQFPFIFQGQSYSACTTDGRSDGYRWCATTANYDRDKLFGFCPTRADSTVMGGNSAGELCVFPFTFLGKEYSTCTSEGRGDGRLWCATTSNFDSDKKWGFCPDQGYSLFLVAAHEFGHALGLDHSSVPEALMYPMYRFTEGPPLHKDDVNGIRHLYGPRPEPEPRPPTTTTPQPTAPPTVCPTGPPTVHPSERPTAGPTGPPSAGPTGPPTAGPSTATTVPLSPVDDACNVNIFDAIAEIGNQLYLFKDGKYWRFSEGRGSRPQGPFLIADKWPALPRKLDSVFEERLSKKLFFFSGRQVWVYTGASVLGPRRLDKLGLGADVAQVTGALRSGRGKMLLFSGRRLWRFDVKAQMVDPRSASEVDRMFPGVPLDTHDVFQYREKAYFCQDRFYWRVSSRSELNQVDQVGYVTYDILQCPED

Take `CCN(CC)CCOc1ccc(CCC(Cc2cc3ccc(C)cc3oc2=O)C(=O)NO)cc1` (stereo not given): the IC50 in [1] was 0.023 µM; in the data set listed under Mus musculus [12] it was “Not Active”; at Interstitial collagenase, 0.557 µM; in [16], 0.06 µM; on Stromelysin-1, 0.0087 µM; in data set [22], 0.00028 µM. Moreover, the MRT inf in [2] stood at 1.14 h; in data set [8], 2.9 h. For the same compound, the values for the half-life in [3] and in [15] were 2.8 h and 3.19 h, respectively. Besides, the AUC(0-inf) in data set [4] came to 4690 ng·h/mL; in data set [7], 1880 ng·h/mL. Besides, the Activity came out at 8% in the data set with Rattus norvegicus [5], 35% with Rattus norvegicus [11], 14% with Rattus norvegicus [19] and 20% in the data set on Rattus norvegicus [21]. The compound also had a clearance in [6] of 44.3 mL/min/kg. This compound gave a bioavailability in data set [9] of 41.6%. In the data set on Mus musculus [10], the inhibition in vivo at 30 mg/kg is 74%. Further, the Cmax in [13] turned out to be 1140 ng/mL. The compound also came in with a half-life at 40 µM in [14] of 1.22 h. In addition, in [17], the Vd was found to be 3.04 L/kg. For the same compound, the Tmax in [18] is 2 h. Moreover, the microsomal CLint at 40 µM in data set [20] was determined as 9.5 µL/min/mg.
As for `Cc1ccc2oc(=O)c(CC(Cc3ccccc3)C(=O)NO)cc2c1` (stereo not given), the IC50 entry in the data set filed under Mus musculus [12] is “Not Active”; in data set [16] it was 0.52 µM; in data set [22], 0.0005 µM.
For `Cc1ccc2oc(=O)c(CC(Cc3cccc(OCCN4CCCCC4)c3)C(=O)NO)cc2c1` (stereo not given), the values for the IC50 result (in the data set filed under Mus musculus [12]; in [16]; in data set [22]) were “Not Active”, 0.26 µM and 0.00107 µM, respectively.
On the same counts, the results for `Cc1ccc2oc(=O)c(CC(CCc3ccc(O)cc3)C(=O)NO)cc2c1` (stereo not given) are “Not Active”, 0.92 µM and 0.0003 µM.
Take `Cc1ccc2oc(=O)c(CC(CCCc3ccc(OCCN4CCCCC4)cc3)C(=O)NO)cc2c1` (stereo not given): the IC50 entry in the data set filed under Mus musculus [12] is “Not Active”; in [16] it was 0.32 µM; in data set [22], 0.00107 µM.
The like results for `Cc1ccc2oc(=O)c(CC(CCc3ccc(OCCN4CCCCC4)cc3)C(=O)NO)cc2c1` (stereo not given) were, in that order, “Not Active”, 0.2 µM and 0.00104 µM.
Regarding `Cc1ccc2oc(=O)c(CC(CCCc3cccc(OCCN4CCCCC4)c3)C(=O)NO)cc2c1` (stereo not given), the IC50 entry in the data set filed under Mus musculus [12] was “Not Active”; in [16], 0.23 µM; in [22], 0.00027 µM.
On the same counts, the results for `Cc1ccc2oc(=O)c(CC(CCc3cccc(OCCN4CCCCC4)c3)C(=O)NO)cc2c1` (stereo not given) are “Not Active”, 0.24 µM and 0.0009 µM.
On the same counts, the results for `Cc1ccc2oc(=O)c(CC(Cc3ccc(OCCN4CCCCC4)cc3)C(=O)NO)cc2c1` (stereo not given) are “Not Active”, 1.5 µM and 0.0109 µM.
On the same counts, the results for `CCN(CC)CCOc1ccc(CCC(Cc2cc3cc(C)ccc3oc2=O)C(=O)NO)cc1` (stereo not given) are “Not Active”, 0.14 µM and 0.00053 µM.
Turning to `Cc1ccc2oc(=O)c(CC(CCCCc3ccccc3)C(=O)NO)cc2c1` (stereo not given), the IC50 result in the data set listed under Mus musculus [12] was “Not Active”; in data set [16] it was greater than 3 µM; in data set [22], 0.0328 µM.
As for `CCN(CC)CCOc1ccc(CCC(Cc2cc3ccc(F)cc3oc2=O)C(=O)NO)cc1` (stereo not given), the IC50 entry in the data set filed under Mus musculus [12] is “Not Active”; in data set [16], 0.07 µM; in [22], 0.00046 µM.
For `Cc1ccc2oc(=O)c(CC(CCc3ccc(OCCN(C)C)cc3)C(=O)NO)cc2c1` (stereo not given), the 50% inhibitory concentration (IC50) result in the data set listed under Mus musculus [12] was “Not Active”; in [16], 0.11 µM; in [22], 0.00066 µM.
